The source made the active and inactive calls. No cut-off for these calls is given here. Residues, ends and D or L forms follow the SMILES beside them. *: point of attachment. Cbz = O=C(OCc1ccccc1)*

Broadly, the EC50 is the midpoint of the concentration-response curve.

The subject of test [1] is MCF7. Put plainly: Increase in proliferation of estrogen receptor expressing MCF7 cells at 1 uM after 3 days. The class given is functional, cell-based. To be noted: Homo sapiens. An outline of the steps:
(§1)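 Cells were held at least 2 days in phenol red-free DMEM with 10% charcoal-stripped FBS at 37 °C and 5% CO2, then plated at 10^4 cells/cm2. On day 1 the medium was replaced with medium containing compound at 10^-6 M. On day 4 cells were trypsinized and counted electronically. Values are % of untreated control, mean of four determinations ±SD, by ANOVA with Dunnett's test.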

Test [2] deals with MCF7. Nature of the test: Down regulation of estrogen receptor expression in MCF7 cells at 1 uM after 24 hrs. The class given is functional, cell-based. The note with it: Homo sapiens. An outline of the steps: (§2)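 MCF-7 cells were kept at least 2 days in phenol red-free DMEM with 10% charcoal-stripped FBS, seeded on glass coverslips at 10^4 cells/cm2, and treated 2 days later for 24 h. After fixation they were immunostained for ERα with HC-20 rabbit antiserum (1:40, 60 min, Triton-permeabilized) and Texas Red amplification. Median nuclear gray level was measured over about 80–120 nuclei per culture and expressed relative to untreated control. Statistics: Kruskal–Wallis with Dunn's test.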

The next test deals with MDA-MB-231. Put plainly: Effect on proliferation of estrogen receptor deficient MDA-MB-231 cells at 1 uM after 3 days. The class given is functional, cell-based. The note with it: Homo sapiens. An outline of the steps:
as §1

The test system of test [3] is MCF7. Nature of the test: Abrogation of estrogen receptor down regulation in MCF7 cells at 10 uM after 7 hrs. To be noted: Homo sapiens.
Another test deals with T1, Estrogen receptor (Homo sapiens, UniProt P03372).
T1 sequence (P03372 whole entry): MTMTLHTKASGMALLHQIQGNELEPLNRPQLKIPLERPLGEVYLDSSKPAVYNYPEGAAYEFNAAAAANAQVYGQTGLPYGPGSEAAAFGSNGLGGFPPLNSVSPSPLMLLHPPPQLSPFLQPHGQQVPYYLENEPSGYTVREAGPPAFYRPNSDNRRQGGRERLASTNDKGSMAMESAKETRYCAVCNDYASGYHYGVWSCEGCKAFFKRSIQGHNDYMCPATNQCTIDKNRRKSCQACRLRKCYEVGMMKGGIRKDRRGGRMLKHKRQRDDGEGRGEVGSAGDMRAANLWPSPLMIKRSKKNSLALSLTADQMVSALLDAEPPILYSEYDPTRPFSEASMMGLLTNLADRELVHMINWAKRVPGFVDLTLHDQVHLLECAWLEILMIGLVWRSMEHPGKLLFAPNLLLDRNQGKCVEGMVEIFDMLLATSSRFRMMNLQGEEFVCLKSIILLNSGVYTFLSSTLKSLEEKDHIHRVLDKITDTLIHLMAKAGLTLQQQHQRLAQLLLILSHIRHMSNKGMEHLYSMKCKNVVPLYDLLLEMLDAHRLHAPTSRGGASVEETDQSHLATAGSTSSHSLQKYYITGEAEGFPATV
Put plainly: Activity at ER assessed as enhancement of estrogen response element-driven gene transactivation in MVLN cells after 24 hrs by luciferase reporter gene assay relative to control. Background: A reporter such as luciferase makes a cellular process visible.

The subject of test [4] is MCF7. Nature of the test: Down regulation of estrogen receptor expression in MCF7 cells at 1 nM after 24 hrs. To be noted: Homo sapiens. The class given is functional, cell-based. An outline of the steps:
as §2

Test [5] concerns the target T2, Estrogen receptor (Homo sapiens) (UniProt P03372).
T2 sequence (whole entry): T1 sequence (P03372 whole entry)
Put plainly: Displacement of [3H]17beta-estradiol from estrogen receptor relative to estradiol. An outline of the steps:
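Purified recombinant human ERα, diluted in 1 mg/mL BSA, adsorbed onto hydroxyapatite, washed, then incubated overnight at 0–4 °C with 1 nM [3H]E2 plus increasing amounts of cold E2 or test compound. HAP-bound radioactivity was extracted with ethanol and counted by liquid scintillation. RBA = […] × 100.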
(Loss of bound radioactivity is the signal in a displacement assay; it reports binding, not function.)

The test system of test [6] is MCF7. Nature of the test: Inhibition of increase in proliferation of estrogen receptor expressing MCF7 cells at 10 uM after 3 days. The class given is functional, cell-based. To be noted: Homo sapiens.

Regarding `Cc1ccccc1Cc1c(NC2CCCCC2)c2ccccc2oc1=O`, the outcome in the test with MCF7 [1] and with MCF7 [2] was Active. Moreover, the result with MDA-MB-231 was inactive. Take `Cc1ccccc1Cc1c(NCCc2ccccc2)c2ccccc2oc1=O`: the result with MDA-MB-231 was inactive.

For `CC(C)C[C@@H](C=O)NC(=O)[C@H](CC(C)C)NC(=O)[C@H](CC(C)C)NC(=O)OCc1ccccc1` (Cbz-Leu-Leu-Leu-aldehyde), the result with MCF7 [3] was Active. As for `CCCCCCCCCCCCNc1c(Cc2ccccc2C)c(=O)oc2ccccc12`, the concentration for a half-maximal effect (EC50) on Estrogen receptor came to 100 nM. The result in the test with MDA-MB-231 was inactive. `C[C@]12CC[C@@H]3c4ccc(O)cc4CC[C@H]3[C@@H]1CC[C@@H]2O`: in the test on MCF7 [4], the outcome was Active.

On to `Cc1ccccc1Cc1c(NC2CCCC2)c2ccccc2oc1=O`, for which the outcome with MCF7 [1] and in the test with MCF7 [2] was Active. Also, in the test with MDA-MB-231, the outcome was inactive. This molecule yielded an RBA in test [5] of less than 0.1%. As to `C[C@]12CC[C@@H]3c4ccc(O)cc4C[C@@H](CCCCCCCCC[S+]([O-])CCCC(F)(F)C(F)(F)F)[C@H]3[C@@H]1CC[C@@H]2O` (some centres undefined), the outcome in the test with MCF7 [6] was Active. In the case of `CCCCCNc1c(Cc2ccccc2C)c(=O)oc2cc(OC)ccc12`, the outcome in the test with MDA-MB-231 was inactive.
